Each block holds one compound with its values, some of them ahead of it.
Key:
[1] = Blood half-life of 1a after i.v. or p.o. administration; type: in vivo, C57BL/6 mice; conditions: for dosed compound still present in whole blood: i.v., after initial burst phase
HDACs 1–9 = experiment: HDAC assay: biochemical profiling against purified HDAC isoforms
[2] = Biodistribution of 1a after i.v. injection; type: in vivo, C57BL/6 mice; conditions: 1 hour and 3 hours after i.v. injection
In short: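 Six C57BL/6 mice received 241 ± 18 μCi of the 18F-labelled test compound by tail-vein i.v. injection. Groups were killed at 1 h (n=3) and 3 h (n=3) post-injection. Tissues were excised and weighed, and radioactivity was gamma-counted and expressed as %ID/g.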

[3] = system: A2780 human ovarian cancer cells; experiment: PET-CT of A2780 tumor xenograft before and after competition with cold SAHA; type: in vivo, Nu/Nu mice; conditions: after systemic administration
HDAC [4] = conditions: cited from earlier work
HDAC [5] = conditions: cited from earlier work; remark: listed apart in the source

dosed compound still present in whole blood ([1]; formulation A (60% PEG400, 40% water)): < 1%
dosed compound still present in whole blood ([1]; formulation B (10%DMSO, 90% water)): ~3%
terminal half-life relative to initial t1/2 ([1]; single bolus i.v.): approximately 10 times longer
concentration in cardiac tissue [2]: comparatively low concentrations
tissues with highest concentration [2]: kidney, liver and blood
tissues with lowest concentration [2]: thymus and brain
SMILES: O=C(CCCCCCC(=O)Nc1ccc([18F])cc1)NO [1a, 18F-suberoylanilide hydroxamic acid]
HDAC potency (HDACs 1–9): low nanomolar potency
accumulation in tumors [3]: accumulate in tumors in a time-dependent manner

SMILES: O=C(CCCCCCC(=O)Nc1ccc([19F])cc1)NO [1b, N-Hydroxy-N'-(4-fluorophenyl)octanediamide]
potency and selectivity of inhibition of primary HDAC targets compared with SAHA (HDACs 1–9; HDACs 1–3 and 6): virtually indistinguishable from SAHA
HDAC isoforms inhibited (HDACs 1–9; profiled against purified HDACs 1–9): inhibited only HDACs 1–3 and 6

SMILES: Nc1ccccc1NC(=O)c1ccc(CNC(=O)OCc2cccnc2)cc1 [5b]
HDAC isoform selectivity (HDAC [4]): selective for HDAC1–3
potency relative to SAHA (fold less potent) (HDAC [4]): 20–70 fold

SMILES: O=C(C[18F])NCCCCCC(=O)Nc1ccccc1 [compound 4, 6-([18F]-fluoroacetamide)-1-hexanoicanilide]
metabolism in vivo (HDAC [5]): rapidly metabolized in vivo
